Results reported in ChEMBL document CHEMBL1128227, “Cosalane analogues with enhanced potencies as inhibitors of HIV-1 protease and integrase” (J Med Chem, 1995).
pIC50: −log10 of the molar value.

Columns and labels:
HeLa [1] = assay: Anti viral activity against HeLa cytotoxicity by minimum cytotoxic concentration that causes a microscopically detectable alteration of normal cell morphology after 2 day of treatment.; assay type: functional; conditions: Homo sapiens, 48 h
MDCK [2] = assay: Antiviral activity was determined against Influenza virus B(strain Singapore) MDCK cells by measuring concentration required to reduce virus induced cytopathogenicity by 50%.; assay type: functional, cell-based; conditions: Canis lupus familiaris
Summary of the method: (§1)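 Tested in MDCK cells, with compound applied right after infection and left on. Cytopathic effect of influenza A (Ishikawa) or B (Singapore) was read at day 5 pi. IC50 is the concentration halving cytopathogenicity, in µg/mL.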

Vero [3] = assay: Antiviral activity was determined against Junin virus in Vero cells by measuring concentration required to reduce virus induced cytopathogenicity by 50%.; assay type: functional, cell-based; conditions: Chlorocebus sabaeus
MOLT-4 [4] = assay: Gaint cell formation between HIV-1 (HTLV-IIIB) infected HUT-78 cells and uninfected MOLT-4(clone-8)cells; assay type: functional, cell-based; conditions: Homo sapiens
Summary of the method: (§2)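 Syncytium assay: HUT-78 cells persistently infected with HIV-1 (HTLV-IIIB) or HIV-2 (LAV-2ROD) were co-cultured with uninfected MOLT-4 (clone 8) cells, and giant-cell formation was scored. Compounds tested as ammonium salts. Values are means of at least two experiments.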

MT4 [5] = assay: Viral cytopathicity against HIV -I (HTLV-IIIb) strain determined in MT-4 cells; assay type: functional, cell-based; conditions: Homo sapiens
HEL [6] = assay: Antiviral activity was determined against Herpes simplex virus -1 TK-/TK+ in HEL cells by measuring concentration required to reduce virus induced cytopathogenicity by 50%.; assay type: functional, cell-based; conditions: Homo sapiens
Homo sapiens [7] = organism: Homo sapiens; assay: Cytotoxical effect against PBL cell lines was determined by reduction of cellular viability. data represent mean value of at least two separate experiments.; assay type: functional
Summary of the method: (§3)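 Compounds tested as ammonium salts. Cytotoxicity in CEM-SS, MT-4 or PBL cultures taken from the reduction in cellular viability. Values are means of at least two separate experiments.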

MDCK [8] = assay: Anti viral activity against MDCK cytotoxicity by minimum cytotoxic concentration that causes a microscopically detectable alteration of normal cell morphology after 2 day of treatment.; assay type: functional; conditions: Canis lupus familiaris, 48 h
HEL [9] = assay: Antiviral activity was determined against Herpes simplex virus -1 TK- in HEL cells by measuring concentration required to reduce virus induced cytopathogenicity by 50%.; assay type: functional, cell-based; conditions: Homo sapiens
HEL [10] = assay: Antiviral activity was determined against Vesicular stomatitis virus in HEL cells by measuring concentration required to reduce virus induced cytopathogenicity by 50%.; assay type: functional, cell-based; conditions: Homo sapiens
HEL [11] = assay: Antiviral activity was determined against Human cytomegalovirus (strain Davis) in HEL cells by measuring concentration required to reduce virus induced cytopathogenicity by 50%.; assay type: functional, cell-based
MDCK [12] = assay: Antiviral activity was determined against Influenza virus A(strain Ishikawa) in MDCK cells by measuring concentration required to reduce virus induced cytopathogenicity by 50%.; assay type: functional, cell-based; conditions: Canis lupus familiaris; summary of the method: as §1
MT4 [13] = assay: Viral cytopathicity against HIV -2 (LAV-2 rod)strain determined in MT-4 cells; assay type: functional, cell-based; conditions: Homo sapiens
HEL [14] = assay: Antiviral activity was determined against (Herpes simplex virus -2) by concentration required to reduce virus induced cytopathogenicity by 50%.; assay type: functional, cell-based; conditions: Homo sapiens
[15] = target: Human immunodeficiency virus type 1 protease (Human immunodeficiency virus 1, UniProt Q72874); assay: Inhibition of HIV -1 protease
Summary of the method: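 Purified HIV-1 protease with the peptide substrate Ala-Ser-Glu-Asn-Tyr-Pro-Ile-Val-Glu-amide. Cleavage quantified by reverse-phase HPLC. Compounds tested as ammonium salts. Values are means of at least two experiments.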

HEL [16] = assay: Antiviral activity was determined against Herpes simplex virus -1 in HEL cells by measuring concentration required to reduce virus induced cytopathogenicity by 50%.; assay type: functional, cell-based; conditions: Homo sapiens
HEL [17] = assay: Antiviral activity was determined against Vaccinia virus in HEL cells by measuring concentration required to reduce virus induced cytopathogenicity by 50%.; assay type: functional, cell-based; conditions: Homo sapiens
MT4 [18] = assay: Cytotoxical effect against MT-4 cell lines was determined by reduction of cellular viability. data represent mean value of at least two separate experiments.; assay type: functional; conditions: Homo sapiens; summary of the method: as §3
MOLT-4 [19] = assay: Gaint cell formation between HIV-2 (LAV-2 rod) infected HUT-78 cells and uninfected MOLT-4(clone-8)cells; assay type: functional, cell-based; conditions: Homo sapiens; summary of the method: as §2
Vero [20] = assay: Antiviral activity was determined against Tacaribe virus in Vero cells by measuring concentration required to reduce virus induced cytopathogenicity by 50%.; assay type: functional, cell-based; conditions: Chlorocebus sabaeus
Homo sapiens [21] = organism: Homo sapiens; assay: Inhibition of p24 production in Peripheral blood lymphocytes; assay type: functional, organism-based
Summary of the method: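 Phytohemagglutinin-stimulated peripheral blood lymphocytes infected with HIV-1 WUJO. Read-out is virion-associated p24 production. Compounds tested as ammonium salts. Values are means of at least two experiments.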

[22] = target: Human immunodeficiency virus type 1 integrase (Human immunodeficiency virus 1, UniProt Q7ZJM1); assay: Inhibition of HIV -1 Integrase
Summary of the method: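 Purified HIV-1 integrase. 3'-processing and strand-transfer (integration) activities were measured with synthetic double-stranded oligonucleotides mimicking viral DNA ends. Compounds tested as ammonium salts. Values are means of at least two experiments.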

Vero [23] = assay: Anti viral activity against Vero cellular cytotoxicity by minimum cytotoxic concentration that causes a microscopically detectable alteration of normal cell morphology after 2 day of treatment.; assay type: functional; conditions: Chlorocebus sabaeus, 48 h
HEL [24] = assay: Anti viral activity against HEL cytotoxicity by minimum cytotoxic concentration that causes a microscopically detectable alteration of normal cell morphology after 2 day of treatment.; assay type: functional; conditions: Homo sapiens, 48 h
HeLa [25] = assay: Antiviral activity was determined against Respiratory syncytial virus(strain Long) in HeLa cells by measuring concentration required to reduce virus induced cytopathogenicity by 50%.; assay type: functional, cell-based; conditions: Homo sapiens
Summary of the method: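 RSV cytopathicity in HeLa cells. Compound added immediately after virus infection and left in the culture. Virus-induced cytopathogenicity scored at day 5 post-infection. IC50 in μg/mL.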

CCRF-CEM = assay: Cytotoxical effect against CEM cell lines was determined by reduction of cellular viability. data represent mean value of at least two separate experiments.; assay type: functional; conditions: Homo sapiens; summary of the method: as §3

Sequence of Human immunodeficiency virus type 1 integrase (Q7ZJM1 whole entry): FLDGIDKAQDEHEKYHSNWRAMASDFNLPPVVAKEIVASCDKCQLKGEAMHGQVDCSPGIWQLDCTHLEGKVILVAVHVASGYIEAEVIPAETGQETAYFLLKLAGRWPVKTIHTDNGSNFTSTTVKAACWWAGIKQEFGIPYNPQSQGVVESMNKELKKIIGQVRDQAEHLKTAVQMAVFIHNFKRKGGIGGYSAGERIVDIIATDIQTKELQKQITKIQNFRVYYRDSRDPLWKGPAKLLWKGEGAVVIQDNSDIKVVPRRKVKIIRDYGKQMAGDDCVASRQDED

SMILES: CCCCCC=C(c1cc(Cl)c(O)c(C(=O)NO)c1)c1cc(Cl)c(O)c(C(=O)NO)c1
- CC50 (HeLa [1]): 4 µM
- pIC50 (MDCK [2]): < 5.40
- pIC50 (Vero [3]): < 5.70
- pIC50 (MOLT-4 [4]): 5.10
- pIC50 (MT4 [5]): 4.66
- pIC50 (HEL [6]): < 5.30
- CC50 (Homo sapiens [7]): 148 µM
- CC50 (MDCK [8]): 4 µM
- pIC50 (HEL [9]): 5.30
- pIC50 (HEL [10]): < 4.70
- pIC50 (HEL [11]): < 5.30
- pIC50 (MDCK [12]): < 5.40
- pIC50 (MT4 [13]): < 4.40
- pIC50 (HEL [14]): < 5.30
- pIC50 [15]: 4.24
- pIC50 (HEL [16]): 5.30
- pIC50 (HEL [17]): 5.30
- CC50 (MT4 [18]): > 40 µM
- pIC50 (MOLT-4 [19]): 4.40
- pIC50 (Vero [20]): < 5.70
- pIC50 (Homo sapiens [21]): 3.95
- pIC50 [22]: 5.40
- CC50 (Vero [23]): 5 µM
- CC50 (HEL [24]): 20 µM
- pIC50 (HeLa [25]): < 5.40
- CC50 (CCRF-CEM): 36.2 µM
